In assay [1] the test system is Human alphaherpesvirus 2. Briefly: Compound was tested for its antiviral activity against HSV-2 (MS) using plaque reduction assay. Type of assay: functional, organism-based. The gist of the method: (§1)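 MRC-5 cell monolayers were infected with about 50 PFU of virus. Compounds were present at various concentrations for the whole incubation; stocks were 10 mg/mL in Me2SO, diluted in culture medium. IC50 is the concentration that cut plaque count to 50% of untreated controls.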
On the technique in general: Plaque reduction counts the foci of infection that form in a cell layer.

In assay [2] the test system is Human alphaherpesvirus 3. In words: Compound was tested for its antiviral activity against VZV (Ellen) using plaque reduction assay. Type of assay: functional, organism-based. An outline of the steps: as §1
The test system of assay [3] is Human alphaherpesvirus 1. In words: Compound was tested for its antiviral activity against HSV-1 (SC16) using plaque reduction assay. Type of assay: functional, organism-based. An outline of the steps: as §1
Assay [4] has as its system Human alphaherpesvirus 3. Briefly: Compound was tested for its antiviral activity against VZV(Ellen) using plaque reduction assay.
Assay [5] deals with Human alphaherpesvirus 2. Briefly: Compound was tested for its antiviral activity against HSV-2(MS) using plaque reduction assay. Type of assay: functional, organism-based. The gist of the method:
as §1

Some results are limits rather than exact numbers.

The results in this text go back to ChEMBL document CHEMBL1125754, “Synthesis and antiviral activity of 9-alkoxypurines. 2. 9-(2,3-Dihydroxypropoxy)-, 9-(3,4-dihydroxybutoxy)-, and 9-(1,4-dihydroxybut-2-oxy)purines” (J Med Chem, 1991).

In general, IC50 refers to the concentration needed to halve the response being measured.

Turning to `Nc1nc(O)c2ncn(OCCC(O)CO)c2n1` (centres undefined), the IC50 in assay [1], in assay [2] and in assay [3] was above 390 µM in each case.
For the compound `Nc1nc(O)c2ncn(OC[C@H](O)CO)c2n1`, the IC50 in assay [1], in assay [2] and in assay [3] was above 415 µM throughout.
Turning to `Nc1nc(O)c2ncn(OC[C@@H](O)CO)c2n1`, the IC50 in assay [1] amounted to 0.46 µM; in assay [2], 62 µM; in assay [3], 2.7 µM.
In the case of `Nc1nc(O)c2ncn(OC(CO)CCO)c2n1` (centres undefined), the IC50 in assay [1] was above 390 µM; in assay [2] it was 30 µM; in assay [3], 43 µM.
Take `Nc1nc(O)c2ncn(O[C@@H](CO)CCO)c2n1`: the IC50 was above 390 µM in assay [1], above 390 µM in assay [2] and 390 µM in assay [3].
Turning to `Nc1nc(O)c2ncn(O[C@H](CO)CCO)c2n1`, the figures for the IC50 in assay [1], in assay [2] and in assay [3] were above 390 µM, 8.3 µM and 36 µM, respectively.
For `Nc1nc2c(ncn2COCCO)c(=O)[nH]1` [ACYCLOVIR], the IC50 in assay [4] came to 15 µM; in assay [5], 1.2 µM; in assay [3], 4.8 µM.
For the compound `Nc1nc(O)c2ncn(OCC(O)CO)c2n1` (centres undefined), the IC50 in assay [1] was 2.8 µM; in assay [2] it was 154 µM; in assay [3], 7.9 µM.
